Rows were chosen to be rich in hits. Some 2.8% of all compounds tested hit in one or more screens of this group.
MT1-MMP txn act: activates MT1-MMP transcription; HT1080 MT1-MMP promoter luciferase reporter, luminescence, overnight; active compounds read high; activation factor at 10 µM; 86,000 tested, 0.16% active; AID 750;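 active = activation factor of at least 2 for MT1-MMP transcription at 10 µM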
Jurkat viability: cytotoxic compounds reducing Jurkat cell viability; 56,000 tested, 1.2% active; AID 463; Jurkat E6.1 viability, ATP luminescence, 48 h; inhibition, % at 4 µM;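 active = inhibition above the mean inhibition of all tested compounds plus 3 SD, cut at about 28% in these data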
RORA act: activators of human nuclear receptor RORA | activation, % at 10 µM | CHO-K1 Gal4-RORA LBD luciferase reporter, luminescence; percent increase over mock-subtracted basal signal | 65,000 tested, 1.5% active;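 active = activation above the mean of all tested compounds plus 3 SD, cut at about 49% in these data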;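 also: 0% = DMSO-treated RORA cells and 100% = added signal equal to DMSO minus mock-transfected cells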
HEK293 NFkB inh: lowers PMA/ionomycin-induced NF-kB signal in HEK293 cells; 62,000 tested, 0.21% active; HEK-293 NF-kB luciferase reporter, luminescence; inhibition, % at 3 µM;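 active = inhibition above the mean of all tested compounds plus 3 SD, cut at about 40% in these data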;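 also: 0% = stimulated DMSO wells and 100% = 10 µM reference inhibitor 5653914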
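System – HEK-293 cells with stable firefly luciferase reporter driven by four HIV NF-kB elements · Doses – one dose, 3 µM · Schedule – 1 h compound pre-incubation, 16 h PMA/ionomycin at 37 °C · Technique – luminescence from luciferase substrate reagent · Measure – percent inhibition normalized per plate to DMSO and reference-inhibitor controls · Replicates – tested once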
SF-1 act: activators of human nuclear receptor SF-1 | Q13285 | CHO-K1 Gal4-SF-1 LBD luciferase reporter; % increase over DMSO SF-1-specific signal | activation, % at 10 µM | 65,000 tested, 1.9% active;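 active = activation above the mean activation of all tested compounds plus 3 SD, cut at about 50% in these data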
Target sequence (Q13285 whole entry, looked up, the tested form may be a part): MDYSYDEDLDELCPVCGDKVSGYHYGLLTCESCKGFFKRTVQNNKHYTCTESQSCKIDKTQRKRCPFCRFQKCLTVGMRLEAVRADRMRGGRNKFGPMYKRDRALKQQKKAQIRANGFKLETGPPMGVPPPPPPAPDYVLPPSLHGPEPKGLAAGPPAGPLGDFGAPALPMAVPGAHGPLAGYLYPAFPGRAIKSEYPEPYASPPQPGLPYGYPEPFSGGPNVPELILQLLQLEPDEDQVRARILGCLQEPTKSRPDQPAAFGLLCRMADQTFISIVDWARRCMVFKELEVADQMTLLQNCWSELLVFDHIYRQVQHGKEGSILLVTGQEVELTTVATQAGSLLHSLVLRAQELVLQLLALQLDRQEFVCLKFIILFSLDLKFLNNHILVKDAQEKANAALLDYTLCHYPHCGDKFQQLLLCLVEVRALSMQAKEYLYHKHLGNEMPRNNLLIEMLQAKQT
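Test system: CHO-K1 cells co-transfected with Gal4 DBD–human SF-1 LBD, 5xGal4 luciferase reporter. Quantity: 4,000 cells per well. Compound: 10 µM only. Incubation: compound added 1 h post-seeding, 20 h exposure at 37 °C, 5% CO2. Detection: SteadyLite luciferase luminescence. Replication: one test per compound.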
The depositor's hits bear a star; nt = no result given.

SMILES | MT1-MMP txn act | Jurkat viability | RORA act | HEK293 NFkB inh | SF-1 act
Clc1cccc2sc(N3CCCCC3)nc12 | 1 | 12 | 13 | -18 | 48
CCCc1nc(SCC(=O)Nc2cc(C)on2)c2c(=O)n(C)c(=O)n(C)c2n1 | 1.1 | 8 | 1 | 9 | 11
O=C(Nc1ccccc1)N1CCC(c2ccccc2)C1 (centres undefined) | 1.5 | -4 | 44 | -22 | 68*
CCOc1ccc(C(=O)Nc2ccc3c(c2)OCCO3)cc1OC | 1.5 | 0 | 34 | -1 | 56*
Cc1ccc(-n2nc3ccc(N)cc3n2)cc1 | nt | 10 | -30 | -37 | -15
CC(C)c1nnc(NC(=O)CCN2C(=O)c3ccccc3C2=O)s1 | 1.2 | 8 | -20 | 21 | 4
CCOc1cc(S(=O)(=O)N2CCN(CC)CC2)ccc1Cl | 1.3 | -1 | -26 | 11 | -8
Cc1ccc(Oc2ccc(S(=O)(=O)N3CCOCC3)cc2C(N)=O)c(-n2nc3ccccc3n2)c1 | 0.6 | 87* | 6 | 28 | 5
Cc1cc(NC(=O)COc2cccc(Oc3ccccc3)c2)no1 | 1.2 | 50* | 31 | -4 | 3
CCc1c(C)nc2cc(-c3ccc(OC)cc3)[nH]n2c1=O | 1.5 | -2 | 58* | -10 | 45
Cc1sc(NC(=O)c2ccco2)c(C(c2cccnc2)N2CCN(c3ccc(F)cc3)CC2)c1C (centres undefined) | nt | 35* | -10 | 12 | -48
CCNC(=O)CSc1nc2ccccc2c(=O)n1CCCOC(C)C | 1.1 | -5 | 7 | 13 | 26
COc1nc(C)ccc1-c1noc(-c2ccco2)n1 | nt | -7 | 67* | -33 | 17
CC(=O)N=C(N)Sc1nc2ccccc2[nH]1 | 1.4 | nt | 31 | nt | 98*
CC(C)(C)c1ccc(OCc2nc(-c3ccccn3)no2)c(Br)c1 | 0.9 | -1 | 67* | -64 | 71*
c1cnc2c(OCc3nc4ccccc4[nH]3)cccc2c1 | 1.2 | 2 | 82* | -32 | 65*
COc1ccc(OC)c(N2CC(O)=C(c3nc4ccccc4s3)C2=N)c1 | 1.1 | nt | nt | nt | nt
O=C(Nc1nc(-c2nc3ccccc3s2)cs1)c1ccc(S(=O)(=O)N2CCOCC2)cc1 | 1.2 | 50* | -25 | -16 | -5
CCC(=O)N/C(N)=N/c1nc(C)c2cc(OC)ccc2n1 | 1.3 | 0 | 69* | -6 | 44
COc1cccc(-c2cc(C(=O)Nc3ccccc3SC)no2)c1 | 1.4 | -4 | 66* | -5 | 47
CCn1cnc2cc(NS(=O)(=O)c3ccc(C)cc3)ccc21 | 1.2 | nt | nt | nt | nt
CNc1nc(-c2ccc(Cl)cc2)cs1 | 1.2 | nt | 47 | -16 | 64*
COc1cccc(OCc2nc3ncc(Br)cc3[nH]2)c1 | 1.4 | 65* | 60* | 25 | 76*
O=C1CC(c2cccnc2)c2cc3c(cc2N1)OCO3 (centres undefined) | 1.1 | 2 | -7 | 7 | 2
CCc1nnc(NC(=O)c2ccc(COc3ccc(C)cc3)o2)s1 | 1.2 | -2 | 14 | -18 | 52*
SMILES | MT1-MMP txn act | Jurkat viability | RORA act | HEK293 NFkB inh | SF-1 act
O=C(Nc1ccc(Cl)cc1)c1ccc2c(c1)OCO2 | 1.5 | 8 | 9 | -46 | 31
COc1ccc(CNC(=O)c2cc(-c3cccs3)on2)cc1 | 1.2 | 0 | -3 | -11 | 7
c1ccc(-c2noc(-c3cccc4ccccc34)n2)nc1 | 0.3 | -6 | -11 | -58 | 17
CCOc1ccccc1N1CC(O)=C(c2nc3ccccc3s2)C1=N | 0.6 | 78* | 30 | 30 | 45
COCCn1c(SCC(=O)N2CC(=O)Nc3ccccc32)nnc1-c1ccoc1C | 1.2 | nt | nt | nt | nt
CNC(=O)c1sc2nc(-c3ccc(OC)cc3)cn2c1C | 1.3 | -7 | 62* | -36 | 27
Cc1onc(-c2ccccc2)c1C(=O)Nc1sc2c(c1C#N)CCC2 | 1.1 | 49* | 16 | 8 | 24
O=C(O)CC(C(=O)O)c1cn(Cc2ccccc2)c2ccccc12 (centres undefined) | 1.1 | 2 | -15 | 9 | 3
CC1(C)CC(=O)C(C=NCCN2CCN(CC(=O)Nc3ccccc3)CC2)=C(O)C1 | 1.1 | nt | nt | nt | nt
CCOC(=O)N1CCC(N2Cc3cccc(C(=O)Nc4ccc(OC)c(OC)c4)c3C2=O)CC1 | 1.1 | -2 | 19 | -11 | 54*
Cc1cc(Cl)c(S(=O)(=O)NCc2ccncc2)cc1OCC(N)=O | 1.2 | 4 | 15 | -3 | -1
Cc1cc(C)cc(CC2CC(=O)N(c3ccc(Cl)cn3)C2=O)c1 (centres undefined) | 1.1 | nt | nt | nt | nt
CCSc1nnc(NC(=O)c2cccc(OCc3c(C)noc3C)c2)s1 | 1.2 | nt | -2 | -4 | -3
O=C(Nc1ccc2ccccc2c1)c1cnccn1 | 0.6 | 2 | 57* | -38 | 31
CCOC(=O)c1sc(-c2ccc(OC)cc2)cc1N | 1.5 | -7 | 44 | -48 | 62*
O=C(c1cccs1)N1CCC(c2ccccc2)C1 (centres undefined) | 1.5 | 3 | 49* | -17 | 30
Cc1csc(NC(=O)C2CCN(C(=O)CSc3nnc(C)n3Cc3ccccc3)CC2)n1 | 1 | 7 | 2 | -1 | 4
CC1CCc2c(sc(NC(=O)C(=O)NCc3ccco3)c2C#N)C1 (centres undefined) | 1.2 | nt | nt | nt | nt
Cc1nc2sc(-c3ccccc3)cc2c(=O)n1-n1cccc1 | 1.5 | -3 | -2 | -40 | 89*
CCCNC(=O)c1ccc(-c2nc3ccccc3s2)s1 | 0.6 | nt | nt | nt | nt
CCn1cnc2cc(NCc3ccc(C)cc3)ccc21 | 1.4 | 0 | 44 | -31 | 50*
CCCOc1ccccc1C1CC(=O)Nc2cc3c(cc21)OCCO3 (centres undefined) | 0.6 | 98* | -60 | 47* | -30
O=C(C1CCCN(S(=O)(=O)Cc2ccccc2)C1)N1CCCCC1 (centres undefined) | 1.3 | -10 | -8 | 1 | -12
O=C(Cc1cccs1)Nc1nc2c(s1)CCCC2 | 1.3 | 38* | 45 | 46* | 41
Cc1c(C(=O)N2CCOCC2)sc2nc(-c3ccccc3)cn12 | 1.7 | -8 | 58* | -12 | 82*
SMILES | MT1-MMP txn act | Jurkat viability | RORA act | HEK293 NFkB inh | SF-1 act
COc1ccc(-c2cn3c(C)c(C(=O)NCCN4CCOCC4)sc3n2)cc1 | 1.3 | -4 | -11 | -16 | 10
Cc1ccc(Cn2nnc3c(=O)[nH]c(C4CCCN(C(=O)Nc5ccc(F)cc5F)C4)nc32)cc1 (centres undefined) | 1.2 | nt | nt | nt | nt
CC(=O)Nc1cccc(-c2nnc(-c3ccccc3)o2)c1 | 1.5 | nt | 28 | -16 | 51*
CCCOc1ccc(C2c3c(oc4cc(C)c(C)cc4c3=O)C(=O)N2CCCN(C)C)cc1 (centres undefined) | 1.1 | -2 | 5 | 4 | 11
c1ccc2oc(SCc3cn4ccccc4n3)nc2c1 | 0.9 | nt | 58* | -22 | 20
CCOC(=O)c1sc2nc(CC(=O)OC)nc(NCC(=O)OC)c2c1C | 1 | 1 | -20 | 19 | -15
Cn1ncc2c1ncn1nc(COc3ccc4ccccc4c3)nc21 | 1.1 | -4 | 10 | 7 | 3
CCc1ccc(C2(O)CC(C(F)(F)F)=NN2C(=O)Cc2ccc([N+](=O)[O-])cc2)cc1 (centres undefined) | 2* | nt | nt | nt | nt
CCN1CCN(S(=O)(=O)c2cc(OCC(=O)NC3CCCCC3)c(C)cc2Cl)CC1 | 1.2 | 53* | -13 | 24 | -15
Cc1occc1C(=O)Nc1ccc2c(c1)OCO2 | 1.2 | 6 | 18 | -19 | 53*

Screens (PubChem BioAssay)
